From ChEMBL document CHEMBL5316310, “Discovery of MK-8189, a Highly Potent and Selective PDE10A Inhibitor for the Treatment of Schizophrenia” (J Med Chem, 2023)
In brackets after ≈: the same amount, converted by molar mass. Activity calls are given as the source filed them. The rule behind the calls is not given here.

What was measured:
[1] = target: T1, cAMP and cAMP-inhibited cGMP 3',5'-cyclic phosphodiesterase 10A (Homo sapiens, UniProt Q9Y233); assay: Inhibition of human PDE10A2 transfected in human AD293 cells cytosolic fraction using cAMP as substrate by fluorescence polarization assay; type: subcellular, Cytosol
T1 sequence (Q9Y233 whole entry): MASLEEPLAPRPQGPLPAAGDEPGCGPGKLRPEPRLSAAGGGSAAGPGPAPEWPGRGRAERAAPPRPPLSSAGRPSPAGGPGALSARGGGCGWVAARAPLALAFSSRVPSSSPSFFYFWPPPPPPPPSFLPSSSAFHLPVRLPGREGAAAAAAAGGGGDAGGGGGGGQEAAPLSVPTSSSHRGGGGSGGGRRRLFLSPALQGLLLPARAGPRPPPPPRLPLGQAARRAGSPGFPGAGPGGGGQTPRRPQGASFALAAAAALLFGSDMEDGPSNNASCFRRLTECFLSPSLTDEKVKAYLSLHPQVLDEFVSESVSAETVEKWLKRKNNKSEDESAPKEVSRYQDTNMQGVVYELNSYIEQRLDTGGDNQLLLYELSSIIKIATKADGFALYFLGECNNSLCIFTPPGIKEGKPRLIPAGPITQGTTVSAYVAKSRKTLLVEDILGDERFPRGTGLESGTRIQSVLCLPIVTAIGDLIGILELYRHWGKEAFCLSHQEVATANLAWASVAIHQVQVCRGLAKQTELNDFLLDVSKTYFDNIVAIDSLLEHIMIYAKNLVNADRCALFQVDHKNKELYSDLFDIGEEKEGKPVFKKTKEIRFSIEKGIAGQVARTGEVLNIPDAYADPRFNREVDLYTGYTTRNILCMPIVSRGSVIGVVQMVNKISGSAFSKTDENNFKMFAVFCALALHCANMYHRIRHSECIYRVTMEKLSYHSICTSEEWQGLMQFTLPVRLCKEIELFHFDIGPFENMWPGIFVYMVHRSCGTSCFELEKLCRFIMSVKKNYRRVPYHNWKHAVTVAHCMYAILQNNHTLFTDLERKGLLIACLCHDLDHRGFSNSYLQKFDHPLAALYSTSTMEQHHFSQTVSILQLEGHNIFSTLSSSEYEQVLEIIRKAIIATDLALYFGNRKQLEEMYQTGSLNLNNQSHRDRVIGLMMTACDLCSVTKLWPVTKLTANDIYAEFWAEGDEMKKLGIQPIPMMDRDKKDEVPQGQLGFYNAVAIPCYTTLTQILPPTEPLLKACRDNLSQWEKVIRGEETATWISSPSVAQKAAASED

[2] = Selectivity ratio of Ki for N-terminal GST-tagged human recombinant PDE1A expressed in baculovirus-infected Sf9 cells to Ki for human PDE10A2 transfected in human AD293 cells cytosolic fraction
[3] = Selectivity ratio of Ki for N-terminal GST-tagged human recombinant PDE5A1 (1 to 875 residues) expressed in baculovirus-infected Sf9 cells to Ki for human PDE10A2 transfected in human AD293 cells cytosolic fraction
[4] = Selectivity ratio of Ki for N-terminal GST-tagged and C-terminal His-tagged human recombinant PDE7A (122 to 456 residues) expressed in baculovirus-infected Sf9 cells to Ki for human PDE10A2 transfected in human AD293 cells cytosolic fraction
[5] = Selectivity ratio of Ki for N-terminal GST-tagged full length human recombinant PDE8A1 expressed in baculovirus-infected Sf9 cells to Ki for human PDE10A2 transfected in human AD293 cells cytosolic fraction
[6] = Selectivity ratio of Ki for N-terminal GST-tagged human recombinant PDE11A4 (1 to 943 residues) expressed in baculovirus-infected Sf9 cells to Ki for human PDE10A2 transfected in human AD293 cells cytosolic fraction
[7] = Lipophilicity, log D of the compound; type: physicochemical; settings: octanol/water
[8] = target: Voltage-gated inwardly rectifying potassium channel KCNH2 (Homo sapiens, UniProt Q12809); assay: Displacement of MK499 from hERG; type: toxicity
Chain of Voltage-gated inwardly rectifying potassium channel KCNH2 (Q12809 whole entry): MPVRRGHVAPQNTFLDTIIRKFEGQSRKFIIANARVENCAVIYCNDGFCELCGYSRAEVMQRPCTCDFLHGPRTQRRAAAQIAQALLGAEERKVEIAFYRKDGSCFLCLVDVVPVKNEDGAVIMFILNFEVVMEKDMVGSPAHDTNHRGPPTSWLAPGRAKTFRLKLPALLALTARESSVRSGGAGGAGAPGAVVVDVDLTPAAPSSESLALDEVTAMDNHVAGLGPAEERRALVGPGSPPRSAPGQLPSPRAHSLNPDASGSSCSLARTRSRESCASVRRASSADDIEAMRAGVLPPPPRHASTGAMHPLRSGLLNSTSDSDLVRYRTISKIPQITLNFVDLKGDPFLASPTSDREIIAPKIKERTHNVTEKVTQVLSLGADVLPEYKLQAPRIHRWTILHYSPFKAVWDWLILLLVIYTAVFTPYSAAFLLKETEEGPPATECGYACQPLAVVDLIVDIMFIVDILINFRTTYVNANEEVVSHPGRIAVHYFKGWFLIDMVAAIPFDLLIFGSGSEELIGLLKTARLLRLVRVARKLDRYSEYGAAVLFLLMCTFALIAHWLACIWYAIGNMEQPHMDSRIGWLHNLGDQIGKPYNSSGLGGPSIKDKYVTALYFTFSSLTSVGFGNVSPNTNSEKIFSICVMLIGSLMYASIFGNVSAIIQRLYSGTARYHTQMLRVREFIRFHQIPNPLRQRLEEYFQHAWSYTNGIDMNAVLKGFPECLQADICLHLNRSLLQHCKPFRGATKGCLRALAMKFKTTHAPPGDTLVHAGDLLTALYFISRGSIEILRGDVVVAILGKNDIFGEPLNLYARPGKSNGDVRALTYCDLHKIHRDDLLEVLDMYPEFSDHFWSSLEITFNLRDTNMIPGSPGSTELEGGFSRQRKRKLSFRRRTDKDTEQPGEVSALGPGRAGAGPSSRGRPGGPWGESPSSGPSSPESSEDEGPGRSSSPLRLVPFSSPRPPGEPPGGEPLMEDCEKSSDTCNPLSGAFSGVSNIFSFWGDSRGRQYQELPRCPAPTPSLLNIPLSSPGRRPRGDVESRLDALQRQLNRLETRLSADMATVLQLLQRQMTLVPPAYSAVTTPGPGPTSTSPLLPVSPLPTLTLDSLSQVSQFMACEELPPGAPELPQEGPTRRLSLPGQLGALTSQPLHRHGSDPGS

[9] = target: T2, Nuclear receptor subfamily 1 group I member 2 (Homo sapiens, UniProt O75469); assay: Activation of PXR (unknown origin) assessed as CYP3A4 induction; type: ADME
T2 sequence (O75469 whole entry): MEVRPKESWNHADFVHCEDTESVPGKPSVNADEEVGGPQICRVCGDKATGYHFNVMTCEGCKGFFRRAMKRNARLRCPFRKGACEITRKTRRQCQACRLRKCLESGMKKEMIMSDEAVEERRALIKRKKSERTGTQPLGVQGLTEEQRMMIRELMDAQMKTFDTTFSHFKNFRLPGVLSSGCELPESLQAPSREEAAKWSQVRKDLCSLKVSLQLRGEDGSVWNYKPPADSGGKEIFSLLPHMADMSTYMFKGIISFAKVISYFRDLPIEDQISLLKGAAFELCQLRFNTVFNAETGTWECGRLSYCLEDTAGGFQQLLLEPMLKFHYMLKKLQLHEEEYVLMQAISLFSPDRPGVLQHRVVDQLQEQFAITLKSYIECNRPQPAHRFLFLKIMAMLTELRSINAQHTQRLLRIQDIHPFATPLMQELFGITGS

P-gp (ABCB1) = P-gp (ABCB1) (Rattus norvegicus, UniProt P43245); assay: Substrate activity at rat P-gp assessed as efflux ratio; type: ADME
Chain of P-gp (ABCB1) (P43245 whole entry): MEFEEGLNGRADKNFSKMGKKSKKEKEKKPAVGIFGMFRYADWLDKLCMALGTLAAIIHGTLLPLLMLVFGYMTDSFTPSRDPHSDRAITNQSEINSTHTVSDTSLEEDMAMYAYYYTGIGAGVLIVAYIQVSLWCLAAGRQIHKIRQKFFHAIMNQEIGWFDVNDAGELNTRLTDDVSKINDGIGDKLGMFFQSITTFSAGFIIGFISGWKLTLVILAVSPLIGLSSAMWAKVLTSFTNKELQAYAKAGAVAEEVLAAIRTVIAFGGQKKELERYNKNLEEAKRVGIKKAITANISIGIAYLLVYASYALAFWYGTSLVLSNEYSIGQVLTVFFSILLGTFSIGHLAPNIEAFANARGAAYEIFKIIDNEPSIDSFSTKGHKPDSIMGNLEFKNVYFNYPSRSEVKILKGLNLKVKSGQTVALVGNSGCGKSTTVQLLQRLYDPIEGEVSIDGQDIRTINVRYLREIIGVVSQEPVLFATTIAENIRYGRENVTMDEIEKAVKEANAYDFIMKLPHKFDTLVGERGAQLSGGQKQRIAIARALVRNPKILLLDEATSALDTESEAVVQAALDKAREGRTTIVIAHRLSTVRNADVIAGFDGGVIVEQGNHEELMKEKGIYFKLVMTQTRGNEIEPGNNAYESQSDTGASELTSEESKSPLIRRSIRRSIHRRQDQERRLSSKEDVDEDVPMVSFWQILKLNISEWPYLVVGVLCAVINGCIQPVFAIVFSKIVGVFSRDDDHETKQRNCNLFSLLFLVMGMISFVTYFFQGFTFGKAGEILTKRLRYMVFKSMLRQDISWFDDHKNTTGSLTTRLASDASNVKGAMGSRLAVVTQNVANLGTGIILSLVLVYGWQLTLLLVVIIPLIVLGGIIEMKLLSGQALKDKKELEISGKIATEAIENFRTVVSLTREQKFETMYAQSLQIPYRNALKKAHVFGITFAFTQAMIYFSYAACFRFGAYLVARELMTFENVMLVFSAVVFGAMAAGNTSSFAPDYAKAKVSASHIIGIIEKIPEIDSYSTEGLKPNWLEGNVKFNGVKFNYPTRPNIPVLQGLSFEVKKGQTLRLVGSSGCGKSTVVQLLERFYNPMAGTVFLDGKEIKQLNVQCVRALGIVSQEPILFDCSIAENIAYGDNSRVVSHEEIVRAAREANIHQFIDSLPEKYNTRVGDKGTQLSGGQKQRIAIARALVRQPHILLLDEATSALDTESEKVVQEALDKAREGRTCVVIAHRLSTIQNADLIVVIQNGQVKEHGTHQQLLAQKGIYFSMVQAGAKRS

[10] = target: T1, cAMP and cAMP-inhibited cGMP 3',5'-cyclic phosphodiesterase 10A; assay: Binding affinity to human full length His-tagged PDE10A2 assessed as on-rate constant by surface plasmon resonance analysis
[11] = Solubility of compound in FaSSIF; type: physicochemical; settings: simulated gi fluid
[12] = Solubility of compound in acidic simulated gastric fluid; type: physicochemical; settings: simulated gi fluid
[13] = Protein binding in human plasma; type: ADME, cell-free
[14] = Half-life in Wistar-Hannover rat at 2 mg/kg, iv by LC-MS/MS analysis; type: ADME, organism-based; settings: in vivo
Method in brief: (§1)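 IV bolus in DMSO/PEG400 (1:1). Male Wistar–Hannover rats (n = 3, ~300 g): 2 mg/kg via jugular cannula, sampled 0.03–24 h. Male rhesus (n = 3): 0.5 mg/kg into saphenous or cephalic vein, sampled to 24 h. Plasma (EDTA) analysed by LC-MS/MS after acetonitrile precipitation. Non-compartmental analysis; CL = dose/AUC0-inf; t1/2 from log-linear regression of the terminal phase. Values are means.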

[15] = Plasma clearance in Rhesus monkey at 0.5 mg/kg, iv by LC-MS/MS analysis; type: ADME, organism-based, Macaca mulatta; method in brief: as §1
[16] = Oral bioavailability in Rhesus monkey at 5 mg/kg by LC-MS/MS analysis; type: ADME, organism-based, Macaca mulatta; settings: in vivo
Method in brief: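 Oral gavage, 5 mL/kg. Rats (n = 3 male Wistar–Hannover) received 10 mg/kg in acidified 10% Tween 80, pH 2, sampled 0.25–24 h. Rhesus (2 female, 1 male) received 5 mg/kg in 0.5% methylcellulose with 1 mol equiv HCl. Plasma quantified by LC-MS/MS. F was taken from dose-adjusted PO/IV AUC0-inf ratios versus the 2 mg/kg (rat) or 0.5 mg/kg (rhesus) IV legs; values are means of n = 3.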

[17] = Protein binding in rat plasma assessed as unbound fraction; type: ADME, cell-free
[18] = target: Sodium channel protein type 5 subunit alpha (Homo sapiens, UniProt Q14524); assay: Inhibition of Nav1.5 (unknown origin)
[19] = target: Somatostatin receptor type 2 (Homo sapiens, UniProt P30874); assay: Displacement of [125I]somatostatin from human full-length recombinant SSTR2 expressed in CHO-K1 cells by radioligand binding assay; type: cell-based
Chain of Somatostatin receptor type 2 (P30874 whole entry): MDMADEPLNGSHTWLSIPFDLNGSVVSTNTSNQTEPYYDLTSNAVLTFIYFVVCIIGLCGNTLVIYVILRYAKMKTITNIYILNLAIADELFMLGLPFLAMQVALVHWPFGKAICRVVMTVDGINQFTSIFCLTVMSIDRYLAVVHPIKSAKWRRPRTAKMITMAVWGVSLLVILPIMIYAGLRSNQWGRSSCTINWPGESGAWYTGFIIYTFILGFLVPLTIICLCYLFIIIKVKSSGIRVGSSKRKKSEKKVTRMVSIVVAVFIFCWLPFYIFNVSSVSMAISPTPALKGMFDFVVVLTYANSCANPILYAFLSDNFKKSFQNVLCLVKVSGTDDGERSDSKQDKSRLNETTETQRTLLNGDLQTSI

[20] = Substrate activity at monkey P-gp assessed as efflux ratio; type: ADME, Macaca mulatta; settings: rhesus monkey
[21] = Plasma concentration in MK-801-induced psychosis rat model at 0.25 mg/kg, po administered 1 hr prior to MK-801 administration and measured after 90 mins; type: ADME, organism-based; settings: time 150 min
Method in brief: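 Rats dosed orally, then MK-801 1 h later; locomotor activity recorded over 90 min. Plasma drawn 2.5 h post dose at end of the study and assayed for compound. n = 8/group, reported as mean (SEM).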

Rattus norvegicus = assay: Cognitive-enhancing activity in rat assessed as improvement in novel object recognition at 0.16 to 0.25 mg/kg, po measured after 1 hr by novel object recognition test; type: functional, organism-based; settings: dose 0.16-0.25 mg/kg
Method in brief: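 Novel object recognition in rats: oral dosing, then discrimination of a novel object from one seen 48 h earlier. Doses 0.08–0.25 mg/kg; donepezil 0.56 mg/kg as positive control. Groups compared with vehicle (p < 0.05). Plasma for exposure taken 1 h post dose, n = 4/group.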

[22] = Plasma concentration in rat at 0.08 mg/kg, po measured after 1 hr; type: ADME, organism-based
Method in brief: (§2)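 Rat novel object recognition (episodic memory) study, orally dosed. Plasma drawn 1 h post dose at end of the experiment for compound level. n = 4/group, reported as mean (SEM).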

[23] = Plasma concentration in rat at 0.16 mg/kg, po measured after 1 hr; type: ADME, organism-based; method in brief: as §2
[24] = Plasma concentration in rat at 0.25 mg/kg, po measured after 1 hr; type: ADME, organism-based; method in brief: as §2
[25] = In vivo receptor occupancy at PDE10A receptor in rat striatum at 0.08 mg/kg, po measured after 1 hr; type: functional
Method in brief: (§3)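 Striatal PDE10A occupancy in rats given the compound orally during the novel object recognition test. Occupancy was not measured directly but derived from plasma concentration taken 1 h post dose. n = 4/group, reported as mean (SEM).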

[26] = In vivo receptor occupancy at PDE10A receptor in rat striatum at 0.25 mg/kg, po measured after 1 hr; type: functional; method in brief: as §3
[27] = Protein binding in monkey plasma assessed as unbound fraction; type: ADME, cell-free, Macaca mulatta; settings: rhesus monkey

Cc1ccc([C@H]2C[C@@H]2COc2cc(NCc3nnc(C)s3)nc(C)n2)nc1 [MK-8189]
Ki [1]: 0.029 nM | Ratio Ki [2]: > 500000 | Ratio Ki [3]: > 500000 | Ratio Ki [4]: > 500000 | Ratio Ki [5]: > 500000 | Ratio Ki [6]: > 500000 | logD [7]: 2.1 | IC50 [8]: 33 µM | EC50 [9]: > 30 µM | efflux ratio (P-gp (ABCB1)): 2.6 | K [10]: 8 10^7/M/s | solubility [11]: 170 µg/mL (≈ 0.444 mM) | solubility [12]: 5000 µg/mL (≈ 13.1 mM) | PPB [13]: 96% | t1/2 [14]: 4.8 h | clearance [15]: 9.3 mL/min/kg | F [16]: 41% | Fu [17]: 8.2% | IC50 [18]: > 30 µM | IC50 [19]: 2.8 µM | Ratio [20]: < 2 | concentration at 2.5 h [21]: 17 nM | Activity (Rattus norvegicus): Active | concentration at 1 h [22]: 16 nM | concentration at 1 h [23]: 18 nM | concentration at 1 h [24]: 29 nM | Occ [25]: 24% | Occ [26]: 34% | Fu [27]: 8.7%
